Assay results taken from PMC9263996 (iScience, 2022).
Entries after “also recorded” stand apart in the source; their conditions may differ.

Assays:
MaltOBP24 [1] = experiment: Fluorescence-quenching spectra assay, MaltOBP24; format: binding, Monochamus alternatus; conditions: for quenching mechanism of the interaction with MaltOBP24: change of Ksv with temperature 289–298 K, neutral pH
DhelOBP10 [2] = target: T1, DhelOBP10 (Dastarcus helophoroides, UniProt A0A1I9HZP4); experiment: Fluorescence-quenching spectra assay, DhelOBP10; format: binding; conditions: for ΔS (entropy change): DhelOBP10, pH 7.4; for ΔH (enthalpy change): DhelOBP10, pH 7.4, 289 and 298 K; for quenching mechanism of the interaction with DhelOBP10: change of Ksv with temperature 289–298 K, neutral pH; for main acting force between ligand and DhelOBP10: from signs of ΔH and ΔS; for Kd: Ka (apparent association constant)
T1 sequence (A0A1I9HZP4 20-220): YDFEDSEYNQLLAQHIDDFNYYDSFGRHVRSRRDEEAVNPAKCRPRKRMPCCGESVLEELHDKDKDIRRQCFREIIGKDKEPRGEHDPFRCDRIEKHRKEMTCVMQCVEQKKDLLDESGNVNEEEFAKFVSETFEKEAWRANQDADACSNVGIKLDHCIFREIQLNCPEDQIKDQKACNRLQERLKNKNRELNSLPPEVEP
How it was run: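 Intrinsic fluorescence of 2 μM recombinant DhelOBP10 in 30 mM Tris-HCl (pH 7.4 or 5.0): excitation 289 nm, slits 15/10 nm, scan 300–500 nm. Ligand aliquots came from 1 mM stock, at 289 and 298 K. Ksv and Kq were taken from Stern–Volmer fits, Ka and n from double-log plots, and ΔG, ΔH, ΔS from thermodynamic equations to assign binding force.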

M. alternatus adults = experiment: Y-tube olfactometer binary choice assay, M. alternatus adults; format: in vivo, Monochamus alternatus; conditions: for behavioral response of M. alternatus adults in Y-tube: untreated adults, in words
How it was run: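 Field-collected adults kept singly at 25°C on fresh pine twigs. RNAi: 1 μg dsMaltOBP24 or dsGFP injected into the frons of 4-day-old adults under CO₂ narcosis, with non-injected controls, and tested 4 days later. Y-tube with 40 cm stem, 30 cm arms at 60°, airflow 300 mL/min. Odour was 10 µL of 100-fold paraffin-oil dilution versus paraffin oil. Insects had 5 min; ≥30 per sex, each tested once; Chi-square.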

D. helophoroides adults = experiment: Y-tube olfactometer binary choice assay, D. helophoroides adults; format: in vivo, Dastarcus helophoroides; conditions: for behavioral response of D. helophoroides adults in Y-tube: untreated adults, in words; for attraction to D. helophoroides after silencing DhelOBP10: RNAi, compared with non-injected and dsGFP controls
How it was run: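 Adults reared at 25°C on an artificial diet. RNAi: 4-day-old adults given 300 ng dsDhelOBP10 or dsGFP into the frons, with non-injected controls, and tested 4 days later. Y-tube with 15 cm stem, 12 cm arms at 75°, airflow 300 mL/min per arm. Odour was 10 µL of 100-fold paraffin-oil dilution on filter paper versus paraffin oil. Insects had 5 min; arms swapped; ≥60 insects (30 per sex), each tested once; Chi-square.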

DhelOBP10 [3] = target: T1, DhelOBP10; experiment: Competitive fluorescence-binding assay with 1-NPN probe, recombinant DhelOBP10; conditions: for Ki: DhelOBP10 Ki (dissociation constant), 1-NPN competition, mean ± SEM
How it was run: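 Recombinant signal-peptide-free DhelOBP10 from E. coli (pET-32b; 1 mM IPTG induction, 12 h at 16°C), dialysed into Tris pH 7.4 or 5.0. […] Ligands (1 mM methanol stock) were added to 0–20 μM; Ki = IC50/(1+[1-NPN]/K1-NPN). Mean ± SEM.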

MaltOBP24 [4] = target: T2, MaltOBP24 (Monochamus alternatus, UniProt A0A1I9HZN3); experiment: Competitive fluorescence-binding assay with 1-NPN probe, recombinant MaltOBP24; conditions: MaltOBP24 Ki (dissociation constant), 1-NPN competition, mean ± SEM
T2 sequence (A0A1I9HZN3 1-169): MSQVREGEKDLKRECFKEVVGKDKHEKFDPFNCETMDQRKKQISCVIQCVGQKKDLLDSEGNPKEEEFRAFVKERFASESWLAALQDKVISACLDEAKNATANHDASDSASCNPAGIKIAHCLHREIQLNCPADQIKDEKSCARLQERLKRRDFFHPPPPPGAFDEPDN

SaveOBP3 = conditions: fluorescence-binding assays; ref Vandermoten et al., 2011; cited from earlier work
EbalOBP3 = conditions: fluorescence-binding assays; ref Vandermoten et al., 2011; cited from earlier work

ΔS (entropy change) (DhelOBP10 [2])	Kq (bimolecular quenching constant) (DhelOBP10 [2]; DhelOBP10, pH 7.4, 289 K) [M⁻¹ s⁻¹]	Ksv (quenching constant) (DhelOBP10 [2]; DhelOBP10, pH 7.4, 289 K)	n (number of binding sites) (DhelOBP10 [2]; DhelOBP10, pH 7.4, 289 K)	ΔG (free energy change) (DhelOBP10 [2]; DhelOBP10, pH 7.4, 289 K)	Kq (bimolecular quenching constant) (DhelOBP10 [2]; DhelOBP10, pH 7.4, 298 K) [M⁻¹ s⁻¹]	Ksv (quenching constant) (DhelOBP10 [2]; DhelOBP10, pH 7.4, 298 K)	n (number of binding sites) (DhelOBP10 [2]; DhelOBP10, pH 7.4, 298 K)	ΔG (free energy change) (DhelOBP10 [2]; DhelOBP10, pH 7.4, 298 K)	quenching mechanism of the interaction with DhelOBP10 (DhelOBP10 [2])	Ki (MaltOBP24 [4]; pH5.0) [µM]	Ki (MaltOBP24 [4]; pH7.4) [µM]	Ki (DhelOBP10 [3]; pH5.0) [µM]	Ki (DhelOBP10 [3]; pH7.4) [µM]	Compound	quenching mechanism of the interaction with MaltOBP24 (MaltOBP24 [1])	behavioral response of M. alternatus adults in Y-tube (M. alternatus adults)	behavioral response of D. helophoroides adults in Y-tube (D. helophoroides adults)	other results
0.008678 kcal/mol	5.736e+11	5,736 ± 153.1 L·mol^−1	1.0321 ± 0.0670	−21,851.44 J·mol^−1	2.139e+11	2,139 ± 58.09 L·mol^−1	0.9823 ± 0.1034	−18,944.55 J·mol^−1	static quenching					CC1=CCC(=C(C)C)CC1 [α-terpinolene]	static quenching	did not affect their behavior	did not show preference	Ka (apparent association constant) (MaltOBP24 [1]; MaltOBP24, pH 7.4, 289 K): 5,449,703.40 L·mol^−1; Kq (bimolecular quenching constant) (MaltOBP24 [1]; MaltOBP24, pH 7.4, 289 K): 2.5179e+12 M⁻¹ s⁻¹; Ksv (quenching constant) (MaltOBP24 [1]; MaltOBP24, pH 7.4, 289 K): 25,179 ± 659.6 L·mol^−1; Ka (apparent association constant) (MaltOBP24 [1]; MaltOBP24, pH 7.4, 298 K): 2,525,092.74 L·mol^−1; Kq (bimolecular quenching constant) (MaltOBP24 [1]; MaltOBP24, pH 7.4, 298 K): 2.0347e+12 M⁻¹ s⁻¹; Ksv (quenching constant) (MaltOBP24 [1]; MaltOBP24, pH 7.4, 298 K): 20,347 ± 501.6 L·mol^−1; Ka (apparent association constant) (DhelOBP10 [2]; DhelOBP10, pH 7.4, 289 K): 8,904.93 L·mol^−1; ΔH (enthalpy change) (DhelOBP10 [2]): −11,356.86 J·mol^−1; Ka (apparent association constant) (DhelOBP10 [2]; DhelOBP10, pH 7.4, 298 K): 2,093.14 L·mol^−1; main acting force between ligand and DhelOBP10 (DhelOBP10 [2]): electrostatic force
0.01114 kcal/mol	6.287e+11	6,287 ± 91.45 L·mol^−1	0.9715 ± 0.0292	−20,458.37 J·mol^−1	4.016e+11	4,016 ± 108.1 L·mol^−1	0.9324 ± 0.0422	−18,738.30 J·mol^−1	static quenching					C=C(C)[C@H]1CC=C(C)CC1 [R-(+)-limonene]	dynamic quenching	did not affect their behavior	significant preference	ligand-binding affinity with DhelOBP10 (class) (DhelOBP10 [3]; fluorescence binding combined with quenching): high (high if the Ki values <20 μM); Ka (apparent association constant) (DhelOBP10 [2]; DhelOBP10, pH 7.4, 289 K): 4,986.95 L·mol^−1; ΔH (enthalpy change) (DhelOBP10 [2]): −6,986.94 J·mol^−1; Ka (apparent association constant) (DhelOBP10 [2]; DhelOBP10, pH 7.4, 298 K): 1,925.95 L·mol^−1; attraction to D. helophoroides after silencing DhelOBP10 (D. helophoroides adults): not altered
										38.5 ± 3.44	24.2 ± 1.94	3.65 ± 0.34	15.7 ± 1.26	C=C1CC[C@H]2O[C@]2(C)CC[C@@H]2[C@@H]1CC2(C)C [(−)-caryophyllene oxide]				
0.01694 kcal/mol	3.742e+11	3,742 ± 92.59 L·mol^−1	0.9404 ± 0.0271	−18,347.45 J·mol^−1	2.913e+11	2,913 ± 190.8 L·mol^−1	0.9471 ± 0.0676	−18,846.32 J·mol^−1	static quenching					(+)-fenchone	static quenching	significantly attracted; also recorded: could attract adults	significantly attracted; also recorded: significant preference	Ka (apparent association constant) (MaltOBP24 [1]; MaltOBP24, pH 7.4, 289 K): 3,312,799.36 L·mol^−1; Kq (bimolecular quenching constant) (MaltOBP24 [1]; MaltOBP24, pH 7.4, 289 K): 2.4531e+12 M⁻¹ s⁻¹; Ksv (quenching constant) (MaltOBP24 [1]; MaltOBP24, pH 7.4, 289 K): 24,531 ± 303.9 L·mol^−1; Ka (apparent association constant) (MaltOBP24 [1]; MaltOBP24, pH 7.4, 298 K): 2,154,595.09 L·mol^−1; Kq (bimolecular quenching constant) (MaltOBP24 [1]; MaltOBP24, pH 7.4, 298 K): 1.4813e+12 M⁻¹ s⁻¹; Ksv (quenching constant) (MaltOBP24 [1]; MaltOBP24, pH 7.4, 298 K): 14,813 ± 141.8 L·mol^−1; Ka (apparent association constant) (DhelOBP10 [2]; DhelOBP10, pH 7.4, 289 K): 2,071.51 L·mol^−1; Ka (apparent association constant) (DhelOBP10 [2]; DhelOBP10, pH 7.4, 298 K): 2,011.77 L·mol^−1; main acting force between ligand and DhelOBP10 (DhelOBP10 [2]): hydrophobic; attraction index to M. alternatus after silencing MaltOBP24 (M. alternatus adults; RNAi, compared with non-injected and dsGFP controls): significantly decreased; attraction to D. helophoroides after silencing DhelOBP10 (D. helophoroides adults): significantly decreased
										> 50	22.1 ± 3.21	8.29 ± 1.99	24.5 ± 2.44	C=C1C2CCC(C2)C1(C)C (centres unmarked) [camphene]				
														(+)-α-pinene	dynamic quenching			
														C=CC(=C)CC/C=C(\C)CCC=C(C)C [(E)-β-farnesene]				affinity with SaveOBP3 (SaveOBP3): high affinity; affinity with EbalOBP3 (EbalOBP3): high affinity
42.1 J/(mol·K)	3.524e+11	3,524 ± 122.4 L·mol^−1	0.9999 ± 0.0605	−19,760.09 J·mol^−1	2.97e+11	2,970 ± 15.32 L·mol^−1	0.9088 ± 0.0218	−17,960.72 J·mol^−1	static quenching	23.5 ± 2.33	3.31 ± 0.68	13.9 ± 2.91	14.5 ± 2.61	CC1=CCC2C(C1)C2(C)C (centres unmarked) [3-carene]	static quenching	did not affect their behavior	significant preference	Ka (apparent association constant) (MaltOBP24 [1]; MaltOBP24, pH 7.4, 289 K): 9,394,307.39 L·mol^−1; Kq (bimolecular quenching constant) (MaltOBP24 [1]; MaltOBP24, pH 7.4, 289 K): 2.4156e+12 M⁻¹ s⁻¹; Ksv (quenching constant) (MaltOBP24 [1]; MaltOBP24, pH 7.4, 289 K): 24,156 ± 442.5 L·mol^−1; Ka (apparent association constant) (MaltOBP24 [1]; MaltOBP24, pH 7.4, 298 K): 3,347,243.70 L·mol^−1; Kq (bimolecular quenching constant) (MaltOBP24 [1]; MaltOBP24, pH 7.4, 298 K): 1.8949e+12 M⁻¹ s⁻¹; Ksv (quenching constant) (MaltOBP24 [1]; MaltOBP24, pH 7.4, 298 K): 18,949 ± 876.5 L·mol^−1; ΔH (enthalpy change) (DhelOBP10 [2]): −7,595.91 J·mol^−1; Kd (DhelOBP10 [2]; DhelOBP10, pH 7.4, 289 K): 268 µM; Kd (DhelOBP10 [2]; DhelOBP10, pH 7.4, 298 K): 711 µM; main acting force between ligand and DhelOBP10 (DhelOBP10 [2]): electrostatic force; attraction to D. helophoroides after silencing DhelOBP10 (D. helophoroides adults): significantly lower attraction index
										> 50	> 50	9.09 ± 1.7	33.8 ± 1.04	CC12CCC(CC1=O)C2(C)C (centres unmarked) [camphor]				
										22.4 ± 2.29	24.3 ± 3.95	3.93 ± 0.71	28.7 ± 1.12	C=CC(=C)CCC=C(C)C [myrcene]				
									dynamic quenching					CC1=CC[C@@H]2[C@@H]3[C@H]1[C@@]2(C)CCCC3(C)C [(+)-α-longipinene]				
